Results published in ChEMBL document CHEMBL4038302, “Fibroblast Activation Protein α Activated Tripeptide Bufadienolide Antitumor Prodrug with Reduced Cardiotoxicity” (J Med Chem, 2017).

Key:
Mus musculus [1] = assay: Hepatotoxicity in BALB/C nude mouse xenografted with human MDA-MB-231 cells at 12 umol/kg, iv administered starting on day 5 measured after day 22 by hematoxylin-eosin staining-based assay; type: toxicity, organism-based; settings: in vivo
In short: (§1)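 Tissues from dosed xenograft mice fixed for 24 h and paraffin-embedded. Sections of 5 μm, H&E stained; heart, liver, spleen, lung, kidney and femur examined by a pathologist blind to treatment.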

[2] = Cytotoxicity in BMSC (unknown origin) assessed as cell viability at 1000 nmol/L after 72 hrs by MTT assay; type: cell-based; settings: unidentified, 1 µM
Prolyl endopeptidase FAP = biological target: T1, Prolyl endopeptidase FAP (Homo sapiens, UniProt Q12884); assay: Prodrug activation assessed as recombinant human FAP-alpha mediated (S)-((3S,5R,8R,9S,10S,11S,13R,14S,17R)-11,14-dihydroxy-10,13-dimethyl-12-oxo-17-(2-oxo-2H-pyran-5-yl)hexadecahydro-1H-cyclopenta[a]phenanthren-3-yl) 2-amino-3-(1H-indol-3-yl)propanoate formation at 40 umol/L after 6 hrs in presence of FAP-alpha inhibitor talabostat by UPLC-MS/MS analysis; settings: 40 µM
T1 sequence (Q12884 whole entry): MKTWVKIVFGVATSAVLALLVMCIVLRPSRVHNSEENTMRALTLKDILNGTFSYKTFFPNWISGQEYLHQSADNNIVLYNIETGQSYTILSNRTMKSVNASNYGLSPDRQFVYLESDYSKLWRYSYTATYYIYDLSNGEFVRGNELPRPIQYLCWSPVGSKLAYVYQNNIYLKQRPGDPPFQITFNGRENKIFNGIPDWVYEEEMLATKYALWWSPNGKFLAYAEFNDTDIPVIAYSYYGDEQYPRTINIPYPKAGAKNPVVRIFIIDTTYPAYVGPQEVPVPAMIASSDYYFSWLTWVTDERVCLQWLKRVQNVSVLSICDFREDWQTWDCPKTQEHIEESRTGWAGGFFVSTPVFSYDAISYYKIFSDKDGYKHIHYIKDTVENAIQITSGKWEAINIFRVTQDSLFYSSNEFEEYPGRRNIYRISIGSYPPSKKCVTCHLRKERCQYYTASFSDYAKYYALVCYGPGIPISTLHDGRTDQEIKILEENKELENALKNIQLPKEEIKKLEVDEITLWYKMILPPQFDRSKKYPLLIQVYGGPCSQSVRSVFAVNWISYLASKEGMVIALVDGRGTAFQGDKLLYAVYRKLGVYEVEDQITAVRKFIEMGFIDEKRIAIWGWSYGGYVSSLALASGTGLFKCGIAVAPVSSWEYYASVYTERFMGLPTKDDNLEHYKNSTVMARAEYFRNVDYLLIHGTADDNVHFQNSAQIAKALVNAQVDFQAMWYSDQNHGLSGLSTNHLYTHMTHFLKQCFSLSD
In short: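 Prodrug at 40 μmol/L incubated with rhFAPα at 0.45 μg/mL in 0.2 mL buffer at 37 °C for 6 h, with bufalin at 2 μmol/L as internal standard. Stopped with acetonitrile and spun at 18 000g for 15 min. Released active form measured by UPLC-MS/MS via peak-area ratio against a standard curve of 0.625–40 μmol/L.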

Mus musculus [3] = assay: Toxicity in BALB/C nude mouse xenografted with human MDA-MB-231 cells assessed as histopathologic change in femur at 12 umol/kg, iv administered starting on day 5 measured after day 22 by hematoxylin-eosin staining-based assay; type: organism-based; settings: in vivo; in short: as §1
Mus musculus [4] = assay: Cardiotoxicity in BALB/C nude mouse xenografted with human MDA-MB-231 cells assessed as cytoplasmic vacuolization at 12 umol/kg, iv administered starting on day 5 measured after day 22 by hematoxylin-eosin staining-based assay; type: toxicity, organism-based; settings: in vivo; in short: as §1
Mus musculus [5] = assay: Cardiotoxicity in BALB/C nude mouse xenografted with human MDA-MB-231 cells assessed as change in interventricular septal diastole dimension at 12 umol/kg, iv administered starting on day 5 measured after day 22 by echocardiography; type: toxicity, organism-based; settings: in vivo
In short: (§2)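 Same MDA-MB-231 xenograft mice, given daily iv doses in 5% HS15 from day 5. After 22 days of dosing, transthoracic echocardiography with a 21 MHz transducer under 1.5% isoflurane, supine. M-mode images taken from the parasternal short-axis view at the papillary muscle; IVSd, IVSs, LVIDd and LVIDs derived, n = 6.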

[6] = In vivo prodrug activation in tumor of BALB/C nude mouse xenografted with human MDA-MB-231 cells assessed as FAP-alpha mediated (S)-((3S,5R,8R,9S,10S,11S,13R,14S,17R)-11,14-dihydroxy-10,13-dimethyl-12-oxo-17-(2-oxo-2H-pyran-5-yl)hexadecahydro-1H-cyclopenta[a]phenanthren-3-yl) 2-amino-3-(1H-indol-3-yl)propanoate formation at 40 umol/L by LC-MS/MS analysis; design: species or system Neoplasm
In short: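 Tumour and heart tissue weighed and homogenized on ice in PBS, pH 7.4, then incubated with prodrug at 40 μmol/L. Bufalin at 2 μmol/L added as internal standard; reaction stopped with acetonitrile and spun at 18 000g for 30 min. Active form quantified by LC-MS/MS against a standard curve of 0.625–40 μmol/L; mean ± SEM of three samples.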

[7] = Safety index, ratio of test compound LD50 to arenobufagin LD50 for Kunming mouse; type: ADME; settings: in vivo
In short: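 LD50 from single-dose iv acute toxicity in Kunming mice (five dose levels per compound, n = 10 per group, 14-day observation), calculated by Bliss method; ratio taken against arenobufagin LD50.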

Mus musculus [8] = assay: Cardiotoxicity in BALB/C nude mouse xenografted with human MDA-MB-231 cells assessed as change in interventricular septal systole dimension at 12 umol/kg, iv administered starting on day 5 measured after day 22 by echocardiography; type: toxicity, organism-based; settings: in vivo; in short: as §2
MCF7 = assay: Antiproliferative activity against FAP-alpha deficient human MCF7 cells incubated for 48 hrs by MTT assay; type: functional, cell-based; settings: MCF7, 48 h
In short: (§3)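 Cells grown in DMEM with 10% FBS and 1% penicillin-streptomycin at 37 °C, 5% CO2; 10% heat-inactivated FBS used during cytotoxicity testing to exclude serum FAP activity. Viability read by MTT; IC50 as mean ± SEM of at least three independent experiments. Transfected lines were made from MDA-MB-231 with human FAPα plasmid or empty pCMV6-Entry vector and checked by Western blot at 48 h.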

MDA-MB-231 = assay: Antiproliferative activity against human MDA-MB-231 cells transfected with human FAP-alpha incubated for 48 hrs by MTT assay; type: functional, cell-based; settings: MDA-MB-231, 48 h; in short: as §3
Mus musculus [9] = assay: Toxicity in BALB/C nude mouse xenografted with human MDA-MB-231 cells assessed as body weight change at 12 umol/kg, iv administered starting on day 5 measured after day 22; type: organism-based; settings: in vivo
Mus musculus [10] = assay: Cardiotoxicity in BALB/C nude mouse xenografted with human MDA-MB-231 cells assessed as change in left ventricular internal diastole dimension at 12 umol/kg, iv administered starting on day 5 measured after day 22 by echocardiography; type: toxicity, organism-based; settings: in vivo; in short: as §2
Mus musculus [11] = assay: Toxicity in BALB/C nude mouse xenografted with human MDA-MB-231 cells assessed as histopathologic change in spleen at 12 umol/kg, iv administered starting on day 5 measured after day 22 by hematoxylin-eosin staining-based assay; type: organism-based; settings: in vivo; in short: as §1
Mus musculus [12] = assay: Toxicity in BALB/C nude mouse xenografted with human MDA-MB-231 cells assessed as abnormal food intake at 12 umol/kg, iv administered starting on day 5 measured after day 22; type: organism-based; settings: in vivo

## C[C@]12CC[C@H](OC(=O)[C@H](Cc3c[nH]c4ccccc34)NC(=O)[C@@H]3CCCN3C(=O)CNC(=O)OCc3ccccc3)C[C@H]1CC[C@@H]1[C@@H]2[C@H](O)C(=O)[C@]2(C)[C@@H](c3ccc(=O)oc3)CC[C@]12O
Mus musculus [1]
  Activity: Non-Toxic
[2]
  Activity: Non-Toxic
Prolyl endopeptidase FAP
  Drug metabolism: Metabolite_Notdetected
Mus musculus [3]
  Activity: Non-Toxic
Mus musculus [4]
  Activity: Non-Toxic
Mus musculus [5]
  Activity: Non-Toxic
[6]
  Drug metabolism: 19.82 µmol/L
[7]
  selectivity ratio: 6.5
Mus musculus [8]
  Activity: Non-Toxic
MCF7
  IC50: 11.6 nM
MDA-MB-231
  IC50: 11.7 nM
Mus musculus [9]
  Activity: Non-Toxic
Mus musculus [10]
  Activity: Non-Toxic
Mus musculus [11]
  Activity: Non-Toxic
Mus musculus [12]
  Activity: Non-Toxic
